# Reference: ChEMBL document CHEMBL2380292, “Discovery of SAR184841, a potent and long-lasting inhibitor of 11β-hydroxysteroid dehydrogenase type 1, active in a physiopathological animal model of T2D” (Bioorg Med Chem Lett, 2013)
# Legend:
# Mus musculus [1] = assay: Antidiabetic activity in diet induced obese C57Bl/6J mouse assessed as plasma triglyceride level at 10 mg/kg, po qd administered for 4 weeks (reference value: 36.2 +/- 2.1 […]); format: functional
# Mus musculus [2] = assay: Antidiabetic activity in diet induced obese C57Bl/6J mouse assessed as plasma insulin level at 10 mg/kg, po qd administered for 4 weeks (reference value: 3.6 +/- 0.2 ng/mL); format: functional
# in vivo [3] = conditions: rat, adipose tissue, po, 10 mg/kg
# [4] = biological target: 11-beta-hydroxysteroid dehydrogenase 1 (Mus musculus, UniProt P50172); assay: Inhibition of mouse recombinant 11beta-HSD1 by scintillation proximity assay
# Mus musculus [5] = assay: Antidiabetic activity in diet induced obese C57Bl/6J mouse assessed as plasma leptin level at 10 mg/kg, po qd administered for 4 weeks (reference value: 22.5 +/- 2.4 ng/mL); format: functional
# [6] = Solubility of the compound in aqueous buffer up to pH 4.5; format: physicochemical
# [7] = Volume of distribution at steady state in rat at 3 mg/kg, iv and 10 mg/kg, po; format: ADME, organism-based; conditions: in vivo, read-out: Vdss
# Mus musculus [8] = assay: Antidiabetic activity in diet induced obese C57Bl/6J mouse assessed as liver triglyceride level at 1 mg/kg, po qd administered for 4 weeks (reference value: 210.5 +/- 15.4 mg/g); format: functional
# [9] = Induction of cytochrome P450 (unknown origin); format: ADME; conditions: human
# in vivo [10] = conditions: rat, brain, po, 10 mg/kg
# Liver microsomes = assay: Metabolic stability in rat liver microsomes; format: ADME, Microsome
# Mus musculus [11] = assay: Inhibition of 11beta-HSD1 in mouse liver at 3 mg/kg, po after 24 hrs; format: functional
# Outline: (§1)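 Pharmacodynamic study in mice: single oral 3 mg/kg dose, with liver and fat 11β-HSD1 activity followed over 24 h post-dosing.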
# Liver = assay: Metabolic stability in mouse liver microsomes; format: ADME, Microsome
# Mus musculus [12] = assay: Antidiabetic activity in diet induced obese C57Bl/6J mouse assessed as plasma insulin level at 1 mg/kg, po qd administered for 4 weeks (reference value: 3.6 +/- 0.2 ng/mL); format: functional
# Mus musculus [13] = assay: Antidiabetic activity in diet induced obese C57Bl/6J mouse assessed as plasma leptin level at 1 mg/kg, po qd administered for 4 weeks (reference value: 22.5 +/- 2.4 ng/mL); format: functional
# Mus musculus [14] = assay: Antidiabetic activity in diet induced obese C57Bl/6J mouse assessed as plasma glucose level at 1 mg/kg, po qd administered for 4 weeks (reference value: 297 +/- 15 mg/dL); format: functional
# Mus musculus [15] = assay: Antidiabetic activity in diet induced obese C57Bl/6J mouse assessed as plasma triglyceride level at 1 mg/kg, po qd administered for 4 weeks (reference value: 36.2 +/- 2.1 […]); format: functional
# Mus musculus [16] = assay: Antidiabetic activity in po dosed C57Bl/6J mouse assessed as reduction in plasma glucose level administered for 4 weeks; format: functional, organism-based
# [17] = Oral bioavailability in rat at 10 mg/kg; format: ADME, organism-based; conditions: in vivo
# [18] = biological target: T1, 11-beta-hydroxysteroid dehydrogenase type 2 (Homo sapiens, UniProt P80365); assay: Inhibition of human 11beta-HSD2
# T1 sequence (P80365 whole entry): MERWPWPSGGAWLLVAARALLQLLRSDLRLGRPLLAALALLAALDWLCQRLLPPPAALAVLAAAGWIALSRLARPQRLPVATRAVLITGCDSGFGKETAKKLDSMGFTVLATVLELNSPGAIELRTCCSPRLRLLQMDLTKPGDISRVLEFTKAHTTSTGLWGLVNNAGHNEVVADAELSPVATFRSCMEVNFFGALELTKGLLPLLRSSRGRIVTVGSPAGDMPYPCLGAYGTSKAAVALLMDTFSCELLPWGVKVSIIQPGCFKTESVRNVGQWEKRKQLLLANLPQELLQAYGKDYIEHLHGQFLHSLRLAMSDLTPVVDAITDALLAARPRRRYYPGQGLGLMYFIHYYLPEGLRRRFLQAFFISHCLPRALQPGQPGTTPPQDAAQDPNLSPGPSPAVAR
# Mus musculus [19] = assay: Antidiabetic activity in diet induced obese C57Bl/6J mouse assessed as liver triglyceride level at 10 mg/kg, po qd administered for 4 weeks (reference value: 210.5 +/- 15.4 mg/g); format: functional
# Cytochrome P450 3A4 = Cytochrome P450 3A4 (Homo sapiens, UniProt P08684); assay: Inhibition of CYP3A4 (unknown origin); format: ADME
# Mus musculus [20] = assay: Ex vivo inhibition of 11beta-HSD1 in C57Bl/6J mouse liver at 3 mg/kg, po after 16 hrs; format: functional
# Outline: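 Mice given a single oral dose as a suspension in Tween 80/0.6% methylcellulose (0.5/99.5, v/v) at 10 mL/kg. At 2 h or 16 h post-dose, animals were killed by cervical dislocation and 50 mg liver and 200 mg subcutaneous fat were taken for 11β-HSD1 activity. Reactions were stopped with HCl 1 N/methanol (1/1). 3H-cortisone and 3H-cortisol were quantified by HPLC with flow scintillation detection.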
# Mus musculus [21] = assay: Inhibition of 11beta-HSD1 in mouse adipose tissue at 3 mg/kg, po after 7 hrs; format: functional; outline: as §1
# Mus musculus [22] = assay: Inhibition of 11beta-HSD1 in mouse liver at 3 mg/kg, po after 7 hrs; format: functional; outline: as §1
# [23] = AUC (0 to infinity) in rat plasma at 10 mg/kg, po; format: ADME, organism-based; parameters: time infinity, dose 10 mg/kg, route oral
# Mus musculus [24] = assay: Antidiabetic activity in diet induced obese C57Bl/6J mouse assessed as plasma glucose level at 3 mg/kg, po qd administered for 4 weeks (reference value: 297 +/- 15 mg/dL); format: functional
# Mus musculus [25] = assay: Antidiabetic activity in diet induced obese C57Bl/6J mouse assessed as plasma cholesterol level at 10 mg/kg, po qd administered for 4 weeks (reference value: 154.3 +/- 8.6 mg/dL); format: functional
# Mus musculus [26] = assay: Antidiabetic activity in diet induced obese C57Bl/6J mouse assessed as plasma leptin level at 3 mg/kg, po qd administered for 4 weeks (reference value: 22.5 +/- 2.4 ng/mL); format: functional
# Mus musculus [27] = assay: Antidiabetic activity in diet induced obese C57Bl/6J mouse assessed as plasma triglyceride level at 3 mg/kg, po qd administered for 4 weeks (reference value: 36.2 +/- 2.1 […]); format: functional
# Mus musculus [28] = assay: Antidiabetic activity in diet induced obese C57Bl/6J mouse assessed as increase of glucose tolerance at 10 mg/kg, po after 3 weeks by oral glucose tolerance test; format: functional
# in vivo [29] = conditions: rat, liver, po, 10 mg/kg
# Hepatocyte = assay: Intrinsic clearance in human hepatocytes assessed per 10^-6 cells; format: ADME, cell-based
# Salmonella typhimurium = assay: Genotoxicity in Salmonella typhimurium by Ames test; format: toxicity, organism-based; conditions: salmonella enterica subsp. enterica serovar typhimurium
# [30] = biological target: 11-beta-hydroxysteroid dehydrogenase 1 (Rattus norvegicus, UniProt P16232); assay: Inhibition of rat 11beta-HSD1
# Mus musculus [31] = assay: Hepatotoxicity in C57Bl/6J mouse assessed as alteration of liver function biomarkers at 1 to 10 mg/kg, po after 4 weeks; format: toxicity, organism-based; parameters: dose 1-10 mg/kg, route oral; conditions: in vivo, 672 h
# 11-beta-hydroxysteroid dehydrogenase 1 (Mus musculus, UniProt P50172), sequence (P50172 whole entry): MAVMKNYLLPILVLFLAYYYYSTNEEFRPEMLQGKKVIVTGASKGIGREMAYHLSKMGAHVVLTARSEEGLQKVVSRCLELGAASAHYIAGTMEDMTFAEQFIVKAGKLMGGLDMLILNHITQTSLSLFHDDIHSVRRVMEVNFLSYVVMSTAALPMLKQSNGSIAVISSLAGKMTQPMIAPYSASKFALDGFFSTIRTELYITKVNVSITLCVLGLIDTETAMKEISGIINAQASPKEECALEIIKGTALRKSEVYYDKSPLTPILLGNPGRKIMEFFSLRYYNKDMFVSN
# 11-beta-hydroxysteroid dehydrogenase 1 (Rattus norvegicus, UniProt P16232), sequence (P16232 whole entry): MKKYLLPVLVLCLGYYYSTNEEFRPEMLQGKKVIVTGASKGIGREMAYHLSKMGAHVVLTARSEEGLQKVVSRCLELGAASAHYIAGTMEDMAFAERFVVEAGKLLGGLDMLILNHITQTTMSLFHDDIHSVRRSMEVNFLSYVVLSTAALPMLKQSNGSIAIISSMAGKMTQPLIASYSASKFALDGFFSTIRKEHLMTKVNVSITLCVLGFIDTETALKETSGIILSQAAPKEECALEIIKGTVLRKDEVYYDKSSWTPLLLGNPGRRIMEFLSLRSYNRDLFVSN
# Cytochrome P450 3A4, sequence (P08684 whole entry): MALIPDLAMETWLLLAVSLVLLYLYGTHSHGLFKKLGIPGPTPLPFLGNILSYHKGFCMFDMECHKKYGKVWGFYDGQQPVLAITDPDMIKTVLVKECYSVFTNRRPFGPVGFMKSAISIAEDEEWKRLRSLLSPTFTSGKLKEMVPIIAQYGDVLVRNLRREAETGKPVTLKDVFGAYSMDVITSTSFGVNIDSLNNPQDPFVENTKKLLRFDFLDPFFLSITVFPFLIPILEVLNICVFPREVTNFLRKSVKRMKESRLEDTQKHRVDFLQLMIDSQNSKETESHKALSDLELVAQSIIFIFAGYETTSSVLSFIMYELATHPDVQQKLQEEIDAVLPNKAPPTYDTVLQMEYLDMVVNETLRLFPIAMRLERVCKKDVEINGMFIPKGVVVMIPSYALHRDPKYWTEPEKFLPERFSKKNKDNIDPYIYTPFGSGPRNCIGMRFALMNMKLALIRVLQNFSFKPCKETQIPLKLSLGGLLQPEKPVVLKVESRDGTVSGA
structure (smiles),measurement,setting,value
CC(C)(C)N1CCN(c2ccc(N3CCN(C(=O)N[C@H]4C5CC6CC4C[C@](C(N)=O)(C6)C5)c4ccccc43)nc2)CC1,Activity,Mus musculus [1],35 mg/mL
same,Activity,Mus musculus [2],1.9 ng/mL
same,Kp,in vivo [3],2.2
same,IC50,[4],6 nM
same,Activity,Mus musculus [5],12.5 ng/mL
same,solubility,[6],> 2000 µg/mL
same,Vd,[7],14 L/kg
same,Activity,Mus musculus [8],167.4 mg/g
same,Activity,[9],Not Active
same,Kp,in vivo [10],0.14
same,Stability,Liver microsomes,15%
same,inhibition in vivo at 3 mg/kg,Mus musculus [11],60%
same,Stability,Liver,13%
same,Activity,Mus musculus [12],2.8 ng/mL
same,Activity,Mus musculus [13],14.9 ng/mL
same,Activity,Mus musculus [14],263 mg/dL
same,Activity,Mus musculus [15],33.8 mg/mL
same,Activity,Mus musculus [16],Dose-dependent effect
same,bioavailability,[17],25%
same,IC50,[18],4000 nM
same,Activity,Mus musculus [19],129.1 mg/g
same,IC50,Cytochrome P450 3A4,> 50000 nM
same,inhibition in vivo at 3 mg/kg,Mus musculus [20],> 50%
same,inhibition in vivo at 3 mg/kg,Mus musculus [21],> 90%
same,inhibition in vivo at 3 mg/kg,Mus musculus [22],> 90%
same,AUC(0-inf),[23],580 ng·h/mL
same,Activity,Mus musculus [24],251 mg/dL
same,Activity,Mus musculus [25],123.6 mg/dL
same,Activity,Mus musculus [26],12.5 ng/mL
same,Activity,Mus musculus [27],38.4 mg/mL
same,Activity,Mus musculus [28],-23%
same,Kp,in vivo [29],224
same,CLH,Hepatocyte,0.035 mL/h
same,Activity,Salmonella typhimurium,Non-toxic
same,IC50,[30],7 nM
same,Activity,Mus musculus [31],Non-toxic
